Consider one compound from ChEMBL document CHEMBL4261600 (Eur J Med Chem, 2018).

The structures appear in SMILES notation.

Assay [1] concerns the target Serine/threonine-protein kinase RIO3 (Homo sapiens) (UniProt O14730). The assay is described as follows: Binding affinity to wild-type human full length RIOK3 (M1 to E519 residues) expressed in bacterial expression system assessed as remaining unbound target protein level at 1000 nM by Kinomescan method relative to control. In outline: (§1)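 KINOMEscan competition binding profile across a panel of 468 kinases and mutants, with the inhibitor tested at a single concentration of 1 μM. Binding is reported as percent of control, meaning signal relative to a DMSO control.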

The species named for assay [2] is Homo sapiens. Kind of assay: Selectivity ratio of IC50 for recombinant full length His-tagged human CDK8/CyclinC to IC50 for recombinant full length His-tagged human CDK9/CyclinT1.
Assay [3] concerns the target Tyrosine-protein kinase TXK (Homo sapiens) (UniProt P42681). Kind of assay: Binding affinity to wild-type human partial length TXK (L238 to W527 residues) expressed in bacterial expression system assessed as remaining unbound target protein level at 1000 nM by Kinomescan method relative to control.
The test system of assay [4] is Phosphatidylinositol 4,5-bisphosphate 3-kinase catalytic subunit alpha isoform (Homo sapiens), P42336 [E545K]. Kind of assay: Binding affinity to human partial length PIK3CA E545K mutant (R108 to N1068 residues) expressed in mammalian expression system assessed as remaining unbound target protein level at 1000 nM by Kinomescan method relative to control. An outline of the steps:
(§2)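 KINOMEscan competition-binding profiling across the panel of 468 kinases and mutants, with inhibitor tested at 1 μM. Binding is expressed as percent of control, with DMSO as the reference control.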

Assay [5] has as its target Serine/threonine-protein kinase TAO2 (Homo sapiens) (UniProt Q9UL54). Kind of assay: Binding affinity to wild-type human partial length TAOK2 (M1 to A320 residues) expressed in mammalian expression system assessed as remaining unbound target protein level at 1000 nM by Kinomescan method relative to control.
The target in assay [6] is Dual specificity tyrosine-phosphorylation-regulated kinase 1B (Homo sapiens) (UniProt Q9Y463). Kind of assay: Binding affinity to wild-type human full length DYRK1B (M1 to S629 residues) expressed in bacterial expression system assessed as remaining unbound target protein level at 1000 nM by Kinomescan method relative to control. In outline: as §1
The target of assay [7] is Calcium/calmodulin-dependent protein kinase kinase 1 (Homo sapiens) (UniProt Q8N5S9). Kind of assay: Binding affinity to wild-type human partial length CAMKK1 (R65 to E414 residues) expressed in bacterial expression system assessed as remaining unbound target protein level at 1000 nM by Kinomescan method relative to control.
For assay [8], the target named is Tyrosine-protein kinase ABL1 (Homo sapiens) (UniProt P00519). The assay is described as follows: Binding affinity to wild-type human phosphorylated ABL1 (S229 to K512 residues) expressed in mammalian expression system assessed as remaining unbound target protein level at 1000 nM by Kinomescan method relative to control.
Assay [9] deals with Epidermal growth factor receptor (Homo sapiens) (UniProt P00533). The assay is described as follows: Binding affinity to human partial length EGFR S752-I759del mutant expressed in bacterial expression system assessed as remaining unbound target protein level at 1000 nM by Kinomescan method relative to control. An outline of the steps: as §2
The target of assay [10] is Serine/threonine-protein kinase ULK1 (Homo sapiens) (UniProt O75385). Kind of assay: Binding affinity to wild-type human partial length ULK1 (M1 to T309 residues) expressed in mammalian expression system assessed as remaining unbound target protein level at 1000 nM by Kinomescan method relative to control.
The target of assay [11] is Ribosomal protein S6 kinase alpha-3 (Homo sapiens) (UniProt P51812). Kind of assay: Binding affinity to wild-type human partial length C-terminal RSK2 kinase domain 2 (V402 to S715 residues) expressed in mammalian expression system assessed as remaining unbound target protein level at 1000 nM by Kinomescan method relative to control. In outline: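 Profiled in a KINOMEscan binding panel with the inhibitor at a single concentration of 1 μM. Binding to each kinase was read out as percent of control, relative to a DMSO control. Strong binders were defined as those with a percent control value below 1.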

For assay [12], the target named is CDK9/Cyclin K (Homo sapiens, UniProt P50750). The assay is described as follows: Inhibition of CDK9/Cyclin K (unknown origin) using PDKtide as substrate incubated at 37 degreeC for 1 hr followed by incubation at room temperature for 5 mins by ADP-Glo reagent based luminescence assay. The assay is classed as protein-complex assay. On the technique in general: ADP-Glo turns the ADP formed in a reaction into a luminescent signal.

For assay [13], the target named is Cyclin-dependent kinase-like 3 (Homo sapiens) (UniProt Q8IVW4). Kind of assay: Binding affinity to wild-type human partial length CDKL3 (M1 to D327 residues) expressed in bacterial expression system assessed as remaining unbound target protein level at 1000 nM by Kinomescan method relative to control.
Assay [14] deals with SKM-1. Kind of assay: Antiproliferative activity against human SKM1 cells after 72 hrs by Celltiter-Glo assay. The settings on record: SKM-1, 72 h. The assay is classed as functional. An outline of the steps: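 Cells seeded at 3000/well in 96-well plates, exposed to serially diluted compound for 72 h at 37 °C, 5% CO2. Viability read by CellTiter-Glo luminescence and normalized to DMSO control. GI50 derived from curve fit, mean of three independent measurements. Culture media: DMEM/10% FBS for adherent lines; IMDM for MV4-11 and MEC-1/2; RPMI 1640 for suspension lines and CHL.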
For orientation: ATP-based viability assays read luminescence as a measure of living cells.

The target of assay [15] is Cyclin-dependent kinase 4 (Homo sapiens) (UniProt P11802). The assay is described as follows: Binding affinity to wild-type human full length CDK4 (M1 to E303 residues) expressed in mammalian expression system assessed as remaining unbound target protein level at 1000 nM by Kinomescan method relative to control. An outline of the steps: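 KINOMEscan competitive binding profile at 1 μM inhibitor. Remaining target binding reported as percent of DMSO control.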

The target of assay [16] is Megakaryocyte-associated tyrosine-protein kinase (Homo sapiens) (UniProt P42679). The assay is described as follows: Binding affinity to wild-type human full length CTK (M43 to P508 residues) expressed in mammalian expression system assessed as remaining unbound target protein level at 1000 nM by Kinomescan method relative to control. An outline of the steps:
(§3)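 Single-point competition binding screen across a panel of 468 kinases and mutants, with the inhibitor at 1 μM. Binding is read out as percent of a DMSO control, and targets below 1 percent control were classed as strong binders.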

Assay [17] concerns Tyrosine-protein kinase ABL1 (Homo sapiens), P00519 [M351T]. Kind of assay: Binding affinity to human phosphorylated ABL1 M351T mutant (S229 to K512 residues) expressed in mammalian expression system assessed as remaining unbound target protein level at 1000 nM by Kinomescan method relative to control. An outline of the steps: as §3
Assay [18] addresses Phosphorylase b kinase gamma catalytic chain, skeletal muscle/heart isoform (Homo sapiens) (UniProt Q16816). Kind of assay: Binding affinity to wild-type human full length PHKG1 (M1 to Y387 residues) expressed in bacterial expression system assessed as remaining unbound target protein level at 1000 nM by Kinomescan method relative to control. An outline of the steps: as §1

Assay [19] addresses Serine/threonine-protein kinase RIO2 (Homo sapiens) (UniProt Q9BVS4). The assay is described as follows: Binding affinity to wild-type human partial length RIOK2 (M1 to D313 residues) expressed in mammalian expression system assessed as remaining unbound target protein level at 1000 nM by Kinomescan method relative to control.
Assay [20] has as its target Mitogen-activated protein kinase kinase kinase 7 (Homo sapiens) (UniProt O43318). Kind of assay: Binding affinity to wild-type human partial length TAK1 (M1 to Q303 residues) expressed in mammalian expression system assessed as remaining unbound target protein level at 1000 nM by Kinomescan method relative to control.

Sequence of Phosphatidylinositol 4,5-bisphosphate 3-kinase catalytic subunit alpha isoform (Homo sapiens), P42336 [E545K] (P42336 whole entry E545K, the tested form may be a part, canonical isoform): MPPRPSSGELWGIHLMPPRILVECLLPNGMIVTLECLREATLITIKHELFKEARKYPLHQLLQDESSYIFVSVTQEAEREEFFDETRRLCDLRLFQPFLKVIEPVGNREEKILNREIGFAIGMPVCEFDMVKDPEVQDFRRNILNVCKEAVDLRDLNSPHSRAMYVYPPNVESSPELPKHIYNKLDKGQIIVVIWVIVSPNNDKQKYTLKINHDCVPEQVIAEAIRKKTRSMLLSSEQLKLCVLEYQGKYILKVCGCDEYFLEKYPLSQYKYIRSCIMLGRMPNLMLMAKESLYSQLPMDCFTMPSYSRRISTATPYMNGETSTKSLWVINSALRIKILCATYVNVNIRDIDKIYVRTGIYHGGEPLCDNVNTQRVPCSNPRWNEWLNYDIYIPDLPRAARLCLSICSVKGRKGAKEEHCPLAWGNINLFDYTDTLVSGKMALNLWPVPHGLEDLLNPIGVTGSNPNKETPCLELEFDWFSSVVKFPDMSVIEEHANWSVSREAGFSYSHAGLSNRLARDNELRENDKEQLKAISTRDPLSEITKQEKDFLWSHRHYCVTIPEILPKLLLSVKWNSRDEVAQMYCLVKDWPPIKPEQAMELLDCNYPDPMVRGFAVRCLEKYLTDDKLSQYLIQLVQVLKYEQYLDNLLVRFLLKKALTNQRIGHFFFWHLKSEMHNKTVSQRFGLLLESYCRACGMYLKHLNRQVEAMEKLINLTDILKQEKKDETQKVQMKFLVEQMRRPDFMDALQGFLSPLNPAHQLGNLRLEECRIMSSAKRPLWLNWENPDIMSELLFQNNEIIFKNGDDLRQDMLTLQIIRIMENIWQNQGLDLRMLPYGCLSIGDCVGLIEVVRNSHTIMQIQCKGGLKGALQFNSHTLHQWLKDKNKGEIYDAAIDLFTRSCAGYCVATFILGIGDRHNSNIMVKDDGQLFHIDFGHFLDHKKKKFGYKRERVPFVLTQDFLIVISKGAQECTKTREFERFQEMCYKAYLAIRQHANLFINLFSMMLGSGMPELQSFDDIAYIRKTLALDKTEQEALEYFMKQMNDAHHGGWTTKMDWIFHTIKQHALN
Sequence of Tyrosine-protein kinase TXK (Homo sapiens) (P42681 whole entry, the tested form may be a part, canonical isoform): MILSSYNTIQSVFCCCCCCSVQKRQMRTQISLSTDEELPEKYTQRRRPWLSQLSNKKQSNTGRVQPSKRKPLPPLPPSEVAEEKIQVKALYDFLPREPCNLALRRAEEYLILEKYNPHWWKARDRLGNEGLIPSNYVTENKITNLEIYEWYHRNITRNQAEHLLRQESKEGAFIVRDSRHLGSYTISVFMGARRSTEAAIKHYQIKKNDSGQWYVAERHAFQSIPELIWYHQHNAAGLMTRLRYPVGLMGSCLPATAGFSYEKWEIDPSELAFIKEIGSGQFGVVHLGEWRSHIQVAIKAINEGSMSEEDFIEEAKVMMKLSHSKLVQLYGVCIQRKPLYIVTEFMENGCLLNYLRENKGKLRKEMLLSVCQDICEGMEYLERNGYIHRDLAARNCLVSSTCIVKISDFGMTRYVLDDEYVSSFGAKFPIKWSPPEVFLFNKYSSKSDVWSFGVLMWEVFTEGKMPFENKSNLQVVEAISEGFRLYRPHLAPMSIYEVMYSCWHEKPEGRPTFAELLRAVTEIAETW
Sequence of Mitogen-activated protein kinase kinase kinase 7 (Homo sapiens) (O43318 whole entry, the tested form may be a part): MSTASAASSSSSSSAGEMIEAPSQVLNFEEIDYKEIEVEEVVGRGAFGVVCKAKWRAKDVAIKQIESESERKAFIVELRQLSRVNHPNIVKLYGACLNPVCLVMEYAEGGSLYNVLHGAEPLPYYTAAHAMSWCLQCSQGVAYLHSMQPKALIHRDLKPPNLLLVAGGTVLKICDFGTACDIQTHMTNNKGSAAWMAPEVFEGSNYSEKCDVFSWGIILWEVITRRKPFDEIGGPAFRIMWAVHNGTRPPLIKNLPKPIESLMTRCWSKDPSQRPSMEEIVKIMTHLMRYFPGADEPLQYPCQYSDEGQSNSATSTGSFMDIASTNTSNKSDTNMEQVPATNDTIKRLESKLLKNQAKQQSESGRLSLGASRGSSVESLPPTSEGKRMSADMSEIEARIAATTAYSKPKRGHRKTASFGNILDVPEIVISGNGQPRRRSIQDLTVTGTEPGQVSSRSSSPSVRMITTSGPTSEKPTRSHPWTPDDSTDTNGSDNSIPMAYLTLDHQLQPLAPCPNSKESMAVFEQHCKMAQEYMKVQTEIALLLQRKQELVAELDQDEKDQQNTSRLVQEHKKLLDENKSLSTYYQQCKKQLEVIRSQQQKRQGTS
Sequence of Phosphorylase b kinase gamma catalytic chain, skeletal muscle/heart isoform (Homo sapiens) (Q16816 whole entry, looked up, the tested form may be a part, canonical isoform): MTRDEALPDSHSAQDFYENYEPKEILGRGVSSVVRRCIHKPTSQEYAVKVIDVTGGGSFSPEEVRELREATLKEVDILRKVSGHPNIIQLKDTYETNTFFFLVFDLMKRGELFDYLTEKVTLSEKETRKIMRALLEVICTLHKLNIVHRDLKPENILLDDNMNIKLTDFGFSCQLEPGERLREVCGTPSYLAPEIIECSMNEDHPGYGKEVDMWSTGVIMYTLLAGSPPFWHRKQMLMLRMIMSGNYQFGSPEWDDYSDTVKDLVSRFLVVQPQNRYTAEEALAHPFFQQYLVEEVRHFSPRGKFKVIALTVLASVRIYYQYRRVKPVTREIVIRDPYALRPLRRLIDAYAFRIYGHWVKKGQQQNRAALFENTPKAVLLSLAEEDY
Sequence of CDK9/Cyclin K (P50750 whole entry): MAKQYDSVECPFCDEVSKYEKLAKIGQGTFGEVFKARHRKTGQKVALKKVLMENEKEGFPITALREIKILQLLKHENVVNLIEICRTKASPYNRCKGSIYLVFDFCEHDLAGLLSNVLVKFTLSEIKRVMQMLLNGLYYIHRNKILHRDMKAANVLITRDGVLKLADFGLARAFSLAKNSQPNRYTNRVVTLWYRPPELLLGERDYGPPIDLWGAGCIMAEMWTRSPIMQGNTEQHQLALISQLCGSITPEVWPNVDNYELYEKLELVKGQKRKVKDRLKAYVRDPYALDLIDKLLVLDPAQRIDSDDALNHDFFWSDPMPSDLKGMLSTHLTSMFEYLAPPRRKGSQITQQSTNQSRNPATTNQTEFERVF
Sequence of CDK9/Cyclin K (O75909 whole entry, further chain): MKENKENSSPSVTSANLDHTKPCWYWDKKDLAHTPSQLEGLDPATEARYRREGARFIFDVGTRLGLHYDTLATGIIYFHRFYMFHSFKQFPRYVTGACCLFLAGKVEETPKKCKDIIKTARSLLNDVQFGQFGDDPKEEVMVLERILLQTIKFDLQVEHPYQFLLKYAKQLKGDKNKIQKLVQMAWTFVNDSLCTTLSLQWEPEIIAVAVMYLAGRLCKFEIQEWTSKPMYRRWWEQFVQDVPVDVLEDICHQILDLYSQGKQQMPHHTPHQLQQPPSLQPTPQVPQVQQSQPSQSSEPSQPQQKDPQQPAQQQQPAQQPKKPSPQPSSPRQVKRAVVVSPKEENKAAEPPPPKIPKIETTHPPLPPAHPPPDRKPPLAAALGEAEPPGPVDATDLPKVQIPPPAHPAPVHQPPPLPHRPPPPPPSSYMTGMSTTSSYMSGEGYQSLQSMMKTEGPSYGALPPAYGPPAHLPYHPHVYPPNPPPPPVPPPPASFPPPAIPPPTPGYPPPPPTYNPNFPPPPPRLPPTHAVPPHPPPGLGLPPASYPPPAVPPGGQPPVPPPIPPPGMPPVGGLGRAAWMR
Sequence of Serine/threonine-protein kinase RIO3 (Homo sapiens) (O14730 whole entry, the tested form may be a part): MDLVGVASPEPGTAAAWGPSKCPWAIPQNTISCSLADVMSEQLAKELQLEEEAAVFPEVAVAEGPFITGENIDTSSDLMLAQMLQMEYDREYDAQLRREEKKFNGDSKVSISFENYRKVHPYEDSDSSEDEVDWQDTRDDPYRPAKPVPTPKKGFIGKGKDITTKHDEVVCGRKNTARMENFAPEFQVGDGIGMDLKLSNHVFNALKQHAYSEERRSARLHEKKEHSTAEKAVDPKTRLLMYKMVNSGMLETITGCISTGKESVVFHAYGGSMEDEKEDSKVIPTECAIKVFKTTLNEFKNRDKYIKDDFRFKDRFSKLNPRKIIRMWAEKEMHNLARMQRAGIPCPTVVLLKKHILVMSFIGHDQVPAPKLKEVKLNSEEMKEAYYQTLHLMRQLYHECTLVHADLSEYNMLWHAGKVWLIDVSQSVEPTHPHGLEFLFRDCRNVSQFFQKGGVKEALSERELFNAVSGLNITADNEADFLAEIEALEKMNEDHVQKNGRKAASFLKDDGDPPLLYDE
Sequence of Calcium/calmodulin-dependent protein kinase kinase 1 (Homo sapiens) (Q8N5S9 whole entry, looked up, the tested form may be a part): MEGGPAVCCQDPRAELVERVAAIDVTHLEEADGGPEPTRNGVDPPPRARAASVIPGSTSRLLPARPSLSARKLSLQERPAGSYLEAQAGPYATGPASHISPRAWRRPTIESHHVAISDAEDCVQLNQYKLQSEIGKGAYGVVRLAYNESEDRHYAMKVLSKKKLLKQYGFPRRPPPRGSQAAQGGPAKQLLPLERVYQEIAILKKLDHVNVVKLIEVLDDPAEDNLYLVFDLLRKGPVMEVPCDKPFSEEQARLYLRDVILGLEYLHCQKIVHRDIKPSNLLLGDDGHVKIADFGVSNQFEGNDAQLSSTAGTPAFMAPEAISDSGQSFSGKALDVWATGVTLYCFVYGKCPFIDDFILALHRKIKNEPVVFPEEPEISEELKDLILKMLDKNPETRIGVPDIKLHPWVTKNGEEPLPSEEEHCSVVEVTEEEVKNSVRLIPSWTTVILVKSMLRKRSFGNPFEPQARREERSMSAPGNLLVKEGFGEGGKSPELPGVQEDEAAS
Sequence of Cyclin-dependent kinase 4 (Homo sapiens) (P11802 whole entry, the tested form may be a part): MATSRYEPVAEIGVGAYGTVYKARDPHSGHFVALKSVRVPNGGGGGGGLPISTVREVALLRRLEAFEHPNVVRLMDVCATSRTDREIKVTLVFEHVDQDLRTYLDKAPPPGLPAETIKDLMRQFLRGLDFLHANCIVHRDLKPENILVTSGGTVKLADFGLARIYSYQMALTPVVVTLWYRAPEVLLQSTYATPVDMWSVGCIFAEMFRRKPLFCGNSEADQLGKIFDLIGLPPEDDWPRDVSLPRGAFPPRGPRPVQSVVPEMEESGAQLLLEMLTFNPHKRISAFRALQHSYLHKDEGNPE

As to `COCCN[C@H]1CC[C@H](Nc2cc(-c3csc(NCC4(C#N)CCOCC4)n3)c(Cl)cn2)CC1`, the Activity stood at 99% in [1]; 90% in assay [3]; 100% in [4]; 60% in [5]; 0.35% in [6]; 84% in assay [7]. The Activity stood at 91% in assay [8]; 87% in assay [9]; 100% in assay [10]; 98% in [11]; 83% in assay [13]; 93% in [15]. Also, the Activity in [16] came out at 96%; in [17], 100%; in [18], 69%; in [19] it was 80%; in [20] it was 100%. Moreover, the Ratio IC50 in [2] is > 1000. For the same compound, in assay [12], the IC50 (usually the point on the concentration scale where inhibition reaches its midpoint) was determined as 6 nM. Moreover, in assay [14], the concentration for 50% growth inhibition (GI50) (commonly the concentration that inhibits growth by half) is 12 nM.
